In ChEMBL document CHEMBL4400518, “Synthesis, antimicrobial and cytotoxic activities, and molecular docking studies of N-arylsulfonylindoles containing an aminoguanidine, a semicarbazide, and a thiosemicarbazide moiety” (Eur J Med Chem, 2019):
pIC50: −log10 of the molar value. ≈ marks a conversion by molar mass, not a printed value.

Key:
[1] = Selectivity index, ratio of IC50 for HEK293T cells to MIC for methicillin-resistant Staphylococcus aureus ATCC 33591; format: toxicity; conditions: human, read-out: Selectivity Index
[2] = Selectivity index, ratio of IC50 for HEK293T cells to MIC for Staphylococcus aureus CMCC(B) 26003; format: toxicity; conditions: human, read-out: Selectivity Index
[3] = Selectivity index, ratio of IC50 for HEK293T cells to MIC for Streptococcus pyogenes CMCC 32067; format: toxicity; conditions: human, read-out: Selectivity Index
[4] = Selectivity index, ratio of IC50 for HEK293T cells to MIC for methicillin-resistant Staphylococcus aureus ATCC 43300; format: toxicity; conditions: human, read-out: Selectivity Index
Streptococcus pyogenes = test: Antibacterial activity against Streptococcus pyogenes CMCC 32067 measured after 24 hrs by ELISA; format: functional; conditions: CMCC 32067, 24 h
Method in brief: (§1)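 Broth microdilution MIC. Mid-log bacteria in MHB or TSB diluted 1000-fold, inoculated at 10^5 CFU/mL. Compounds added from DMSO stocks; final DMSO at most 0.05%. Incubation 24 h at 37 °C. Growth read as absorbance at 630 nm. MIC taken as the lowest concentration giving complete growth inhibition. Three independent experiments.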

[5] = Selectivity index, ratio of IC50 for HEK293T cells to MIC for Escherichia coli CMCC 25922; format: toxicity; conditions: human, read-out: Selectivity Index
[6] = Selectivity index, ratio of IC50 for HEK293T cells to MIC for Bacillus subtilis CMCC 63501; format: toxicity; conditions: human, read-out: Selectivity Index
Pseudomonas aeruginosa [7] = test: Antibacterial activity against multidrug-resistant Pseudomonas aeruginosa ATCC BAA-2111 measured after 24 hrs by ELISA; format: functional; conditions: ATCC BAA-2111, 24 h
Method in brief: (§2)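 Broth serial dilution MIC. Mid-log bacteria in Mueller-Hinton or Tryptone Soya broth, diluted 1000-fold and inoculated at 10^5 CFU/mL. Compounds from DMSO stock, final DMSO ≤0.05%. Incubated 24 h at 37 °C; growth read as absorbance at 630 nm. MIC is the lowest concentration giving complete growth inhibition. Three independent experiments.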

SGC-7901 = test: Cytotoxicity against human SGC7901 cells measured after 48 hrs by CCK8 assay; format: functional, cell-based; conditions: SGC-7901, 48 h
Method in brief: (§3)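 Cells kept in DMEM with 10% FBS and penicillin-streptomycin at 37 °C, 5% CO2. About 1×10^4 cells per well attached for 24 h, then exposed for 48 h to 0.3, 1, 3, 10, 30 and 100 µmol/L of compound, in triplicate wells. CCK-8 added for 3 h, OD read at 450 nm. IC50 is the concentration inhibiting growth by 50%.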

HEK-293T = test: Cytotoxicity against HEK293T cells measured after 48 hrs by CCK8 assay; format: cell-based; conditions: Homo sapiens; method in brief: as §3
[8] = Cytotoxicity against human A590 cells measured after 48 hrs by CCK8 assay; format: functional, cell-based; method in brief: as §3
[9] = Selectivity index, ratio of IC50 for HEK293T cells to MIC for multidrug-resistant Pseudomonas aeruginosa ATCC BAA-2111; format: toxicity; conditions: human, read-out: Selectivity Index
Enterococcus faecalis = test: Antibacterial activity against Enterococcus faecalis CMCC 29212 measured after 24 hrs by ELISA; format: functional; conditions: CMCC 29212, 24 h; method in brief: as §1
[10] = Selectivity index, ratio of IC50 for HEK293T cells to MIC for multidrug-resistant Escherichia coli ATCC BAA-196; format: toxicity; conditions: human, read-out: Selectivity Index
[11] = Selectivity index, ratio of IC50 for HEK293T cells to MIC for Escherichia coli CMCC 44568; format: toxicity; conditions: human, read-out: Selectivity Index
Staphylococcus aureus [12] = test: Antibacterial activity against Staphylococcus aureus CMCC(B) 26003 measured after 24 hrs by ELISA; format: functional; conditions: CMCC(B) 26003, 24 h; method in brief: as §1
[13] = Selectivity index, ratio of IC50 for HEK293T cells to MIC for Pseudomonas aeruginosa CMCC 27853; format: toxicity; conditions: human, read-out: Selectivity Index
Escherichia coli [14] = test: Antibacterial activity against Escherichia coli CMCC 44568 measured after 24 hrs by ELISA; format: functional; conditions: CMCC 44568, 24 h; method in brief: as §1
Staphylococcus aureus [15] = test: Antibacterial activity against methicillin-resistant Staphylococcus aureus ATCC 43300 measured after 24 hrs by ELISA; format: functional; conditions: ATCC 43300, 24 h; method in brief: as §2
Escherichia coli [16] = test: Antibacterial activity against Escherichia coli CMCC 25922 measured after 24 hrs by ELISA; format: functional; conditions: CMCC 25922, 24 h; method in brief: as §1
Staphylococcus aureus [17] = test: Antibacterial activity against Staphylococcus aureus CMCC 25923 measured after 24 hrs by ELISA; format: functional; conditions: CMCC 25923, 24 h; method in brief: as §1
[18] = Selectivity index, ratio of IC50 for HEK293T cells to MIC for Pseudomonas aeruginosa CMCC 10104; format: toxicity; conditions: human, read-out: Selectivity Index
Pseudomonas aeruginosa [19] = test: Antibacterial activity against Pseudomonas aeruginosa CMCC 27853 measured after 24 hrs by ELISA; format: functional; conditions: CMCC 27853, 24 h; method in brief: as §1
Escherichia coli [20] = test: Antibacterial activity against multidrug-resistant Escherichia coli ATCC BAA-196 measured after 24 hrs by ELISA; format: functional; conditions: ATCC BAA-196, 24 h; method in brief: as §2
Pseudomonas aeruginosa [21] = test: Antibacterial activity against Pseudomonas aeruginosa CMCC 10104 measured after 24 hrs by ELISA; format: functional; conditions: CMCC 10104, 24 h; method in brief: as §1
Staphylococcus aureus [22] = test: Antibacterial activity against methicillin-resistant Staphylococcus aureus ATCC 33591 measured after 24 hrs by ELISA; format: functional; conditions: ATCC 33591, 24 h; method in brief: as §2
[23] = Selectivity index, ratio of IC50 for HEK293T cells to MIC for Staphylococcus aureus CMCC 25923; format: toxicity; conditions: human, read-out: Selectivity Index
[24] = Selectivity index, ratio of IC50 for HEK293T cells to MIC for Streptococcus pneumoniae CMCC 31968; format: toxicity; conditions: human, read-out: Selectivity Index
Streptococcus pneumoniae = test: Antibacterial activity against Streptococcus pneumoniae CMCC 31968 measured after 24 hrs by ELISA; format: functional; conditions: CMCC 31968, 24 h
[25] = Selectivity index, ratio of IC50 for HEK293T cells to MIC for Enterococcus faecalis CMCC 29212; format: toxicity; conditions: human, read-out: Selectivity Index
Bacillus subtilis = test: Antibacterial activity against Bacillus subtilis CMCC 63501 measured after 24 hrs by ELISA; format: functional; conditions: CMCC 63501, 24 h; method in brief: as §1

Compound | selectivity ratio [1] | selectivity ratio [2] | selectivity ratio [3] | selectivity ratio [4] | MIC (Streptococcus pyogenes) | selectivity ratio [5] | selectivity ratio [6] | MIC (Pseudomonas aeruginosa [7]) | pIC50 (SGC-7901) | pIC50 (HEK-293T) | pIC50 [8] | selectivity ratio [9] | MIC (Enterococcus faecalis) | selectivity ratio [10] | selectivity ratio [11] | MIC (Staphylococcus aureus [12]) | selectivity ratio [13] | MIC (Escherichia coli [14]) | MIC (Staphylococcus aureus [15]) | MIC (Escherichia coli [16]) | also measured
Cc1ccc(S(=O)(=O)n2cc(/C=N\NC(=N)N)c3ccccc32)cc1 | 15.4 | 7.68 | < 0.24 | 30.7 | > 361 µM | 7.68 | 15.4 | 11.3 µM (≈ 4.01 µg/mL) | 5.67 | 4.06 | 4.91 | 7.67 | 45.1 µM (≈ 16 µg/mL) | 7.67 | 7.68 | 11.3 µM (≈ 4.01 µg/mL) | 1.92 | 11.3 µM (≈ 4.01 µg/mL) | 2.82 µM (≈ 1 µg/mL) | 11.3 µM (≈ 4.01 µg/mL) | MIC (Staphylococcus aureus [17]): 11.3 µM (≈ 4.01 µg/mL); selectivity ratio [18]: 7.68; MIC (Pseudomonas aeruginosa [19]): 45.1 µM (≈ 16 µg/mL); MIC (Escherichia coli [20]): 11.3 µM (≈ 4.01 µg/mL); MIC (Pseudomonas aeruginosa [21]): 11.3 µM (≈ 4.01 µg/mL); MIC (Staphylococcus aureus [22]): 5.63 µM (≈ 2 µg/mL); selectivity ratio [23]: 7.68; selectivity ratio [24]: 30.7; MIC (Streptococcus pneumoniae): 2.82 µM (≈ 1 µg/mL); selectivity ratio [25]: 1.92; MIC (Bacillus subtilis): 5.64 µM (≈ 2 µg/mL)
C/C(=N/NC(=N)N)c1cn(S(=O)(=O)c2ccc(C)cc2)c2ccccc12 | 9.78 | 4.89 | 2.44 | 9.78 | 21.7 µM (≈ 8.01 µg/mL) | 2.44 | 4.89 | > 86.7 µM | 5.62 | 4.28 | 5.57 | < 0.61 | 43.4 µM (≈ 16 µg/mL) | 4.89 | 4.89 | 10.8 µM (≈ 4 µg/mL) | 0.15 | 10.8 µM (≈ 4 µg/mL) | 5.42 µM (≈ 2 µg/mL) | 21.7 µM (≈ 8.01 µg/mL) | MIC (Staphylococcus aureus [17]): 5.42 µM (≈ 2 µg/mL); selectivity ratio [18]: 4.89; MIC (Pseudomonas aeruginosa [19]): 347 µM (≈ 128 µg/mL); MIC (Escherichia coli [20]): 10.8 µM (≈ 4 µg/mL); MIC (Pseudomonas aeruginosa [21]): 10.8 µM (≈ 4 µg/mL); MIC (Staphylococcus aureus [22]): 5.42 µM (≈ 2 µg/mL); selectivity ratio [23]: 9.78; selectivity ratio [24]: 19.6; MIC (Streptococcus pneumoniae): 2.71 µM (≈ 1 µg/mL); selectivity ratio [25]: 1.22; MIC (Bacillus subtilis): 10.8 µM (≈ 4 µg/mL)
Cc1ccc(S(=O)(=O)n2cc(/C=N\NC(=N)N)c3cc(Br)ccc32)cc1 | 63.9 | 31.8 | < 0.24 | 63.9 | > 296 µM | 7.95 | 31.8 | > 73.9 µM | 5.40 | 4.13 | 4.82 | < 0.99 | 9.24 µM (≈ 4.01 µg/mL) | 63.9 | 31.8 | 2.31 µM (≈ 1 µg/mL) | < 0.25 | 2.31 µM (≈ 1 µg/mL) | 1.15 µM (≈ 0.499 µg/mL) | 9.24 µM (≈ 4.01 µg/mL) | MIC (Staphylococcus aureus [17]): 2.31 µM (≈ 1 µg/mL); selectivity ratio [18]: < 0.25; MIC (Pseudomonas aeruginosa [19]): > 296 µM; MIC (Escherichia coli [20]): 1.15 µM (≈ 0.499 µg/mL); MIC (Pseudomonas aeruginosa [21]): > 296 µM; MIC (Staphylococcus aureus [22]): 1.15 µM (≈ 0.499 µg/mL); selectivity ratio [23]: 31.8; selectivity ratio [24]: < 0.25; MIC (Streptococcus pneumoniae): > 296 µM; selectivity ratio [25]: 7.95; MIC (Bacillus subtilis): 2.31 µM (≈ 1 µg/mL)
